Tested on: K562
Assay: In vitro cytotoxicity tested against human chronic leukemia K562 cells
Type: functional, cell-based
Outline: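 Human K562 chronic myeloid leukaemia cells, kept in log-phase suspension in RPMI 1640 with 10% horse serum at 37 °C, 5% CO2. Seeded at 600 cells/well and given continuous drug exposure for 5 days. Growth was read by MTT absorbance at 540 and 640 nm. Inhibition of growth was plotted against concentration, in triplicate at each concentration.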

| SMILES | IC50 [µM] |
| --- | --- |
| O=C1C(Br)=C(N2CC2)C(=O)C(Br)=C1N1CC1 | 0.042 |
| CCOC(=O)NC1=C(N2CC2)C(=O)C(NC(=O)OCC)=C(N2CC2)C1=O [DIAZIQUONE] | 0.063 |
| OCC/N=C1C(O)=C(N2CC2)/C(=N\CCO)C(O)=C/1N1CC1 | 0.158 |
| O=C1C(Cl)=C(N2CC2)C(=O)C(Cl)=C1N1CC1 | 0.046 |
| O=C1C=C(N2CC2)C(=O)C(Cl)=C1N1CC1 | 0.0053 |
| O=C1C(F)=C(N2CC2)C(=O)C(N2CC2)=C1F | 0.039 |
| O=C1C=C(N2CC2)C(=O)C(Br)=C1N1CC1 | 0.0073 |
| O=C1C=C(N2CC2)C(=O)C(c2ccccc2)=C1N1CC1 | 0.0031 |
| O=C1C(F)=C(N2CC2)C(=O)C(F)=C1N1CC1 | 0.01 |
| CC1=C(N2CC2)C(=O)C(C)=C(N2CC2)C1=O | 0.0018 |
| CC1=CC(=O)C(N2CC2)=CC1=O | 0.216 |
| CC1=C(C)C(=O)C(N2CC2)=CC1=O | 0.239 |
| O=C1C=C(N2CC2)C(=O)C(N2CC2)=C1N1CC1 [TRIAZIQUONE] | 0.0029 |
| O=C1C(c2ccccc2)=C(N2CC2)C(=O)C(c2ccccc2)=C1N1CC1 | 0.067 |
| Cc1ccc(C2=C(N3CC3)C(=O)C=C(N3CC3)C2=O)cc1 | 0.0048 |
| O=C1C=C(N2CC2)C(=O)C(I)=C1N1CC1 | 0.0126 |
| O=C1C=C(N2CC2)C(=O)C(c2ccc(Oc3ccccc3)cc2)=C1N1CC1 | 0.17 |
| O=C1C(I)=C(N2CC2)C(=O)C(I)=C1N1CC1 | 0.05 |
| CC1=C(N2CC2)C(=O)C(Cl)=C(N2CC2)C1=O | 0.076 |
| O=C1C(N2CC2)=C(N2CC2)C(=O)C(N2CC2)=C1N1CC1 | 0.0058 |
| O=C1C=C(N2CC2)C(=O)C=C1N1CC1 | 0.0083 |
| CC1=CC(=O)C(N2CC2)=C(C)C1=O | 0.476 |

— ChEMBL document CHEMBL1130405, “Cross-linking and sequence specific alkylation of DNA by aziridinyl quinones. 2. Structure requirements for sequence selectivity” (J Med Chem, 1997)
